The text below walks through data of ChEMBL document CHEMBL1149822, “Synthesis, antimicrobial and anti-inflammatory activities of some 1,2,4-triazolo[3,4-b][1,3,4]thiadiazoles and 1,2,4-triazolo[3,4-b][1,3,4]thiadiazines bearing trichlorophenyl moiety” (2008).

In brackets after ≈: the same amount, converted by molar mass.

What all share (assay type): functional
The subject of experiment [1] is Rattus norvegicus. Description: Antiinflammatory activity against carrageenan-induced paw oedema in albino rat at 50 mg/kg, po relative to control. Summed up:
(§1)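 Albino rats of 180–250 g were fasted 18 h and placed in groups of six. Samples were suspended in 2% w/v acacia mucilage, and the vehicle group served as control. 30 min after dosing, carrageenan (1 mg mL⁻¹, 0.1 mL) was injected subcutaneously into the right hind paw. Paw volume was measured immediately and at 3 h, and % oedema inhibition was calculated versus vehicle controls.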
In general terms: Carrageenan injected into the paw causes an acute inflammation.

Experiment [2] has as its system Staphylococcus aureus. Description: Antibacterial activity against Staphylococcus aureus ATTC 25923 after 16 to 18 hrs by serial plate dilution method. The procedure, abridged:
(§2)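 Serial dilutions were made in Mueller-Hinton broth in tubes, adjusted to […] with phosphate buffer, and inoculated with a standardized bacterial suspension. Tubes were incubated at 37 °C for 16–18 h. MIC was taken as the lowest concentration with no visible growth.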

The subject of experiment [3] is Aspergillus flavus. Description: Antifungal activity against Aspergillus flavus NCIM 524 by serial plate dilution method. Summed up: (§3)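 Agar of peptone 1 g, D-glucose 4 g and agar 2 g per 100 mL water, pH 5.7, was lawned with a fungal spore suspension in normal saline. The excess was decanted and plates were dried at 37 °C for 1 h. Wells were punched and compounds in DMSO were added, with a DMSO control. Plates were run in triplicate at 37 °C for 3–4 days, and the inhibition zone diameter was measured.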

Experiment [4] deals with Trichophyton mentagrophytes. Description: Antifungal activity against Trichophyton mentagrophytes at 12 ug/ml after 3 to 4 days. To be noted: read-out: IZ. The procedure, abridged:
as §3

Experiment [5] relates to Escherichia coli. The experiment is described as follows: Antibacterial activity against Escherichia coli ATTC 25922 after 16 to 18 hrs by serial plate dilution method. To be noted: ATCC25922. The procedure, abridged:
as §2

For experiment [6], the system named is Talaromyces marneffei. The experiment is described as follows: Antifungal activity against Penicillium marneffei at […] ug/ml after 3 to 4 days. To be noted: read-out: IZ.
The test system of experiment [7] is Escherichia coli. The experiment is described as follows: Antibacterial activity against Escherichia coli ATTC 25922 at 12 ug/ml after 3 to 4 days. To be noted: ATCC25922, read-out: IZ. The procedure, abridged:
(§4)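 Agar well diffusion. Plates were seeded with a bacterial suspension, the excess was decanted and plates were dried at 37 °C for 1 h. Wells were punched and compounds in DMSO were added, with DMSO wells as control. Plates were run in triplicate at 37 °C for 3–4 days and zones of inhibition were scored.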

For experiment [8], the system named is Aspergillus flavus. The experiment is described as follows: Antifungal activity against Aspergillus flavus NCIM 524 at 12 ug/ml after 3 to 4 days. Conditions: read-out: IZ. Summed up:
as §3

Experiment [9] relates to Aspergillus fumigatus. Description: Antifungal activity against Aspergillus fumigatus NCIM 902 at […] ug/ml after 3 to 4 days. To be noted: read-out: IZ.
Experiment [10] concerns Klebsiella pneumoniae. The experiment is described as follows: microbe, parasite or virus in culture. To be noted: read-out: IZ.
The test system of experiment [11] is Pseudomonas aeruginosa. Description: Antibacterial activity against Pseudomonas aeruginosa ATTC 27853 after 16 to 18 hrs by serial plate dilution method. To be noted: ATCC27853. Summed up:
as §2

Experiment [12] relates to Staphylococcus aureus. The experiment is described as follows: Antibacterial activity against Staphylococcus aureus ATTC 25923 at 12 ug/ml after 3 to 4 days. To be noted: read-out: IZ. The procedure, abridged:
as §4

Experiment [13] relates to Pseudomonas aeruginosa. The experiment is described as follows: microbe, parasite or virus in culture. To be noted: ATCC27853, read-out: IZ.
In experiment [14] the test system is Klebsiella pneumoniae. Description: Antibacterial activity against Klebsiella pneumoniae after 16 to 18 hrs by serial plate dilution method. The procedure, abridged:
as §2

The subject of experiment [15] is Aspergillus fumigatus. The experiment is described as follows: Antifungal activity against Aspergillus fumigatus NCIM 902 by serial plate dilution method.
Experiment [16] has as its system Talaromyces marneffei. Description: Antifungal activity against Penicillium marneffei by serial plate dilution method. The procedure, abridged:
as §3

Experiment [17] relates to Trichophyton mentagrophytes. Description: Antifungal activity against Trichophyton mentagrophytes by serial plate dilution method.
Experiment [18] has as its system Staphylococcus aureus. The experiment is described as follows: Antibacterial activity against Staphylococcus aureus ATTC 25923 at […] ug/ml after 3 to 4 days. To be noted: read-out: IZ.
Experiment [19] concerns Aspergillus flavus. The experiment is described as follows: Antifungal activity against Aspergillus flavus NCIM 524 at […] ug/ml after 3 to 4 days. Conditions: read-out: IZ.
Experiment [20] has as its system Trichophyton mentagrophytes. Description: Antifungal activity against Trichophyton mentagrophytes at […] ug/ml after 3 to 4 days. Conditions: read-out: IZ.
For experiment [21], the system named is Klebsiella pneumoniae. The experiment is described as follows: Antibacterial activity against Klebsiella pneumoniae at 12 ug/ml after 3 to 4 days. Conditions: read-out: IZ. Summed up: as §4
Experiment [22] concerns Aspergillus fumigatus. Description: Antifungal activity against Aspergillus fumigatus NCIM 902 at 12 ug/ml after 3 to 4 days. Conditions: read-out: IZ. Summed up: as §3
The test system of experiment [23] is Talaromyces marneffei. The experiment is described as follows: Antifungal activity against Penicillium marneffei at 12 ug/ml after 3 to 4 days. Conditions: read-out: IZ. Summed up:
as §3

For experiment [24], the system named is Escherichia coli. The experiment is described as follows: microbe, parasite or virus in culture. To be noted: ATCC25922, read-out: IZ.
Experiment [25] concerns Rattus norvegicus. The experiment is described as follows: Antiinflammatory activity against carrageenan-induced paw oedema in albino rat at 1.5 mg/kg, po, relative to control. The procedure, abridged:
as §1

The test system of experiment [26] is Pseudomonas aeruginosa. Description: Antibacterial activity against Pseudomonas aeruginosa ATTC 27853 at 12 ug/ml after 3 to 4 days. Conditions: ATCC27853, read-out: IZ. The procedure, abridged:
as §4

The subject of experiment [27] is Trichophyton mentagrophytes. The experiment is described as follows: Antifungal activity against Trichophyton mentagrophytes at 3.125 ug/ml after 3 to 4 days. To be noted: read-out: IZ. The procedure, abridged: as §3
Experiment [28] relates to Aspergillus flavus. Description: Antifungal activity against Aspergillus flavus NCIM 524 at 3.125 ug/ml after 3 to 4 days. To be noted: read-out: IZ. Summed up:
as §3

Regarding `Cc1ccc(-c2nn3c(-c4cc(Cl)cc(Cl)c4Cl)nnc3s2)cc1`, in the experiment on Rattus norvegicus [1], testing at 50 mg/kg gave an inhibition in vivo of 22.6%. Further, the MIC (usually the lowest concentration found to suppress growth) against Staphylococcus aureus [2] was determined as 12 µg/mL (≈ 30.3 µM); in the experiment with Aspergillus flavus [3] it was 12 µg/mL (≈ 30.3 µM); with Escherichia coli [5], 12 µg/mL (≈ 30.3 µM); against Pseudomonas aeruginosa [11] it was 6.25 µg/mL (≈ 15.8 µM); against Klebsiella pneumoniae [14], 6.25 µg/mL (≈ 15.8 µM); with Aspergillus fumigatus [15], 6.25 µg/mL (≈ 15.8 µM). Further, the MIC against Talaromyces marneffei [16] came out at 6.25 µg/mL (≈ 15.8 µM); in [17] it was 12 µg/mL (≈ 30.3 µM). Further, the zone of inhibition at 12 µg/mL (in experiment [4]; with Escherichia coli [7]; with Aspergillus flavus [8]; with Staphylococcus aureus [12]) was 11 mm each time. Also, the zone of inhibition at 6.25 µg/mL with Talaromyces marneffei [6], with Aspergillus fumigatus [9], with Klebsiella pneumoniae [10] and in the experiment on Pseudomonas aeruginosa [13] was 16 mm each time.

As to `Clc1cc(Cl)c(Cl)c(-c2nnc3sc(-c4ccccc4)nn23)c1`, 50 mg/kg produced 16.1% inhibition in vivo with Rattus norvegicus [1]. For the same compound, the MIC against Staphylococcus aureus [2] was found to be 6.25 µg/mL (≈ 16.4 µM); in the experiment with Aspergillus flavus [3] it was 6.25 µg/mL (≈ 16.4 µM); in the experiment on Escherichia coli [5], 6.25 µg/mL (≈ 16.4 µM); against Pseudomonas aeruginosa [11], 6.25 µg/mL (≈ 16.4 µM); with Klebsiella pneumoniae [14] it was 12 µg/mL (≈ 31.4 µM); against Aspergillus fumigatus [15] it was 12 µg/mL (≈ 31.4 µM). The MIC in the experiment with Talaromyces marneffei [16] worked out at 12 µg/mL (≈ 31.4 µM); in experiment [17], 6.25 µg/mL (≈ 16.4 µM). For the same compound, the zone of inhibition at 6.25 µg/mL (in the experiment on Staphylococcus aureus [18]; with Aspergillus flavus [19]; in experiment [20]; in the experiment with Pseudomonas aeruginosa [13]; in the experiment with Escherichia coli [24]) was 16 mm throughout. For the same compound, the zone of inhibition at 12 µg/mL in the experiment with Klebsiella pneumoniae [21], in the experiment with Aspergillus fumigatus [22] and with Talaromyces marneffei [23] was 11 mm in each case.

Consider `Cc1cc(C)cc(-c2nn3c(-c4cc(Cl)cc(Cl)c4Cl)nnc3s2)c1`, for which the MIC against Staphylococcus aureus [2] came out at 12 µg/mL (≈ 29.3 µM); against Aspergillus flavus [3] it was 6.25 µg/mL (≈ 15.3 µM); in the experiment with Escherichia coli [5], 6.25 µg/mL (≈ 15.3 µM); against Pseudomonas aeruginosa [11], 6.25 µg/mL (≈ 15.3 µM); with Klebsiella pneumoniae [14], 12 µg/mL (≈ 29.3 µM); in the experiment on Aspergillus fumigatus [15], 12 µg/mL (≈ 29.3 µM). Further, the MIC in the experiment with Talaromyces marneffei [16] was found to be 12 µg/mL (≈ 29.3 µM); in [17], 6.25 µg/mL (≈ 15.3 µM). The zone of inhibition at 6.25 µg/mL (in the experiment on Aspergillus flavus [19]; in [20]; in the experiment on Pseudomonas aeruginosa [13]; in the experiment with Escherichia coli [24]) was 16 mm in each case. In addition, the zone of inhibition at 12 µg/mL in the experiment on Staphylococcus aureus [12], in the experiment with Klebsiella pneumoniae [21], with Aspergillus fumigatus [22] and with Talaromyces marneffei [23] was 11 mm in each case.

On to `COc1ccc2c(c1)c(CC(=O)O)c(C)n2C(=O)c1ccc(Cl)cc1` [INDOMETHACIN], for which the inhibition in vivo (usually the relative decrease from the control value, in per cent) at 1.5 mg/kg with Rattus norvegicus [25] amounted to 59.7%.

In the experiment with Rattus norvegicus [1], `Clc1cc(Cl)c(Cl)c(-c2nnc3sc(-c4cccc5ncccc45)nn23)c1` had an inhibition in vivo at 50 mg/kg of 9.67%. Also, the MIC in the experiment on Staphylococcus aureus [2] was found to be 6.25 µg/mL (≈ 14.4 µM); in the experiment on Aspergillus flavus [3] it was 6.25 µg/mL (≈ 14.4 µM); in the experiment with Escherichia coli [5], 6.25 µg/mL (≈ 14.4 µM); against Pseudomonas aeruginosa [11] it was 12 µg/mL (≈ 27.7 µM); against Klebsiella pneumoniae [14] it was 6.25 µg/mL (≈ 14.4 µM); with Aspergillus fumigatus [15] it was 6.25 µg/mL (≈ 14.4 µM). Besides, the MIC (against Talaromyces marneffei [16]; in experiment [17]) was 6.25 µg/mL (≈ 14.4 µM) throughout. In addition, the zone of inhibition at 6.25 µg/mL (in the experiment on Staphylococcus aureus [18]; with Aspergillus flavus [19]; in experiment [20]; with Talaromyces marneffei [6]; in the experiment on Aspergillus fumigatus [9]; in the experiment with Klebsiella pneumoniae [10]) was 16 mm each time. Further, in the experiment on Escherichia coli [24], the zone of inhibition at 6.25 µg/mL amounted to 16 mm. Besides, the zone of inhibition at 12 µg/mL in the experiment with Pseudomonas aeruginosa [26] came to 11 mm.

For the compound `Cc1cc(C2CCCCC2)n(O)c(=O)c1.NCCO` [CICLOPIROX OLAMINE], the MIC in the experiment on Aspergillus flavus [3] is 3.12 µg/mL; with Aspergillus fumigatus [15], 6.25 µg/mL; against Talaromyces marneffei [16], 6.25 µg/mL; in experiment [17], 3.12 µg/mL. Besides, the zone of inhibition at 3.125 µg/mL in experiment [27] amounted to 27 mm; in the experiment with Aspergillus flavus [28], 25 mm. Also, the zone of inhibition at 6.25 µg/mL with Talaromyces marneffei [6] and in the experiment with Aspergillus fumigatus [9] was 16 mm in each case.
